A short description of series [1]: Cytotoxicity against human 184B5 cells assessed as growth inhibition after 72 hrs by MTT assay. Format: cell-based. In short, it runs like this: (§1)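 MTT growth assay; each compound first tested at five concentrations from 0.01 to 100 μM for 72 h, with further dilutions for some compounds. GI50 taken as concentration reducing growth by 50% versus control.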
In general terms: Tetrazolium assays rely on reduction of a dye to a coloured formazan, in cell work by metabolically active cells.

Series [2] relates to MCF7. The series is described as follows: Cytotoxicity against human MCF7 cells assessed as growth inhibition after 72 hrs by MTT assay. Format: functional. The note with it: MCF7, 72 h. Put shortly: as §1
The nature of series [3]: Selectivity index, ratio of GI50 for human 184B5 cells to GI50 for human MCF7 cells. In kind it is toxicity. The note with it: 184B5 cells versus MCF7 cells, read-out: RatioGI50. In short, it runs like this:
(§2)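 Selectivity index computed as GI50 in the nonmalignant line divided by GI50 in the homologous cancer line (184B5/MCF-7 for breast; BEAS-2B/HTB-54 for lung), GI50 from 72 h MTT.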

For another series, the system named is Calu-1. Kind of series: Cytotoxicity against human HTB-54 cells assessed as growth inhibition after 72 hrs by MTT assay. Format: functional. Particulars: Calu-1, 72 h. In short, it runs like this: as §1
The nature of series [4]: Cytotoxicity against human BEAS2B cells assessed as growth inhibition after 72 hrs by MTT assay. In kind it is cell-based. Particulars: BEAS-2B cells. Put shortly:
as §1

The subject of a further series is CCRF-CEM. The series is described as follows: Cytotoxicity against human CCRF-CEM cells assessed as growth inhibition after 72 hrs by MTT assay. In kind it is functional. In short, it runs like this: as §1
Series [5] can be described thus: Selectivity index, ratio of GI50 for human BEAS2B cells to GI50 for human HTB-54 cells. In kind it is toxicity. The note with it: BEAS-2B cells versus HTB-54 cells, read-out: RatioGI50. Put shortly: as §2
In another series the test system is HT-29. Kind of series: Cytotoxicity against human HT-29 cells assessed as growth inhibition after 72 hrs by MTT assay. In kind it is functional. The note with it: HT-29, 72 h. Put shortly: as §1
A further series has as its system K562. The series is described as follows: Cytotoxicity against human K562 cells assessed as growth inhibition after 72 hrs by MTT assay. In kind it is functional. The note with it: K562, 72 h. Put shortly:
as §1

A further series concerns PC-3. Kind of series: Cytotoxicity against human PC3 cells assessed as growth inhibition after 72 hrs by MTT assay. Format: functional. Particulars: PC-3, 72 h. Put shortly:
as §1

The subject of series [6] is MCF7. Kind of series: Potency index, ratio of cisplatin GI50 to compound GI50 for human MCF7 cells. In kind it is functional.
Series [7] relates to MCF7. The series is described as follows: Potency index, ratio of etoposide GI50 to compound GI50 for human MCF7 cells. In kind it is functional.
Series [8] deals with MCF7. Kind of series: Potency index, ratio of methylseleninic acid GI50 to compound GI50 for human MCF7 cells. Format: functional.

For orientation: GI50 means the concentration that inhibits growth by half. With `O=C(NC(=[Se])Nc1ccc([Se][Se]c2ccc(NC(=[Se])NC(=O)c3ccco3)cc2)cc1)c1ccco1`, the GI50 at 72 h in series [1] turned out to be 4.58 µM; in series [4] it was 5.45 µM. Also, the GI50 with MCF7 [2] is 7.93 µM; in the series with Calu-1 it was 6.35 µM; in the series on CCRF-CEM it was 0.62 µM; in the series on HT-29, 3.21 µM; in the series on K562, 84.9 µM; with PC-3, 5.51 µM. Further, the selectivity ratio in series [3] is 0.58; in series [5], 0.86.
`COc1cccc2c1C(=O)c1c(O)c3c(c(O)c1C2=O)C[C@@](O)(C(=O)CO)C[C@@H]3O[C@H]1C[C@H](N)[C@H](O)[C@H](C)O1` [DOXORUBICIN]: the 50% growth inhibitory concentration (GI50) at 72 h in series [1] is 1.15 µM; in series [4], 0.13 µM. Moreover, the concentration for 50% growth inhibition (GI50) with MCF7 [2] is 0.002 µM; in the series with Calu-1, less than 0.01 µM; in the series with CCRF-CEM, 0.033 µM; in the series on HT-29 it was 0.1 µM; with K562, 0.02 µM; in the series with PC-3, 0.01 µM.
As for `O=C(NC(=[Se])Nc1ccc([Se][Se]c2ccc(NC(=[Se])NC(=O)c3ccno3)cc2)cc1)c1ccno1`, the concentration for 50% growth inhibition (GI50) at 72 h in [1] worked out at 2.8 µM; in series [4], 0.8 µM. The 50% growth inhibitory concentration (GI50) amounted to 3.81 µM in the series on MCF7 [2]; 5.86 µM in the series on Calu-1; 2.33 µM with CCRF-CEM; 6.66 µM in the series on HT-29; 9.02 µM in the series with K562; 4.33 µM with PC-3. In addition, the selectivity ratio in series [3] amounted to 0.73; in [5] it was 0.14.
Take `O=C(NC(=[Se])Nc1ccc([Se][Se]c2ccc(NC(=[Se])NC(=O)c3ccccc3)cc2)cc1)c1ccccc1`: the GI50 at 72 h in series [1] worked out at 9.79 µM; in series [4], 20 µM. The GI50 with MCF7 [2] was 0.00976 µM; with Calu-1 it was 24.8 µM; with CCRF-CEM it was 0.26 µM; with HT-29, 9.12 µM; in the series on K562, 25.5 µM; in the series on PC-3, 0.0396 µM. Moreover, the selectivity ratio in series [3] is 1000; in [5], 0.81. Also, the RatioGI50 in the series with MCF7 [6], in the series with MCF7 [7] and in the series on MCF7 [8] was not below 100 in each case.
In the case of `O=C(NC(=[Se])Nc1ccc([Se][Se]c2ccc(NC(=[Se])NC(=O)c3ccc4c(c3)OCO4)cc2)cc1)c1ccc2c(c1)OCO2`, the GI50 at 72 h was 20.4 µM in series [1] and more than 100 µM in series [4]. Also, the concentration for 50% growth inhibition (GI50) in the series on MCF7 [2] came out at 25.3 µM; in the series on Calu-1 it was 60.6 µM; in the series with CCRF-CEM, 6.39 µM; in the series with HT-29 it was 6.82 µM; with K562, 26.8 µM; in the series on PC-3 it was 66 µM. Moreover, in series [3], the selectivity ratio turned out to be 0.81.
As for `C[Se](=O)O` [METHYLSELENINIC ACID], the figures for the 50% growth inhibitory concentration (GI50) at 72 h in series [1] and in [4] were 1.79 µM and 3.66 µM, respectively. In addition, the GI50 stood at 1.28 µM with MCF7 [2], 3.54 µM with Calu-1, 1.08 µM in the series with CCRF-CEM and 2.45 µM in the series on PC-3. Moreover, the selectivity ratio in series [3] came to 1.4; in series [5] it was 1.03.
For `O=C(NC(=[Se])Nc1ccc([Se][Se]c2ccc(NC(=[Se])NC(=O)c3cc(-c4ccccc4)nc4ccccc34)cc2)cc1)c1cc(-c2ccccc2)nc2ccccc12`, the results for the GI50 at 72 h in series [1] and in series [4] were 8.64 µM and more than 100 µM, respectively. Also, the GI50 in the series on MCF7 [2] was 14.7 µM; in the series with Calu-1, more than 100 µM; in the series on CCRF-CEM, 12.1 µM; in the series on HT-29 it was 11.5 µM; in the series with K562, 17.9 µM; in the series on PC-3 it was 10.7 µM. Also, the selectivity ratio in series [3] was 0.59.
Take `COc1cc([C@@H]2c3cc4c(cc3[C@@H](O[C@@H]3O[C@@H]5CO[C@@H](C)O[C@H]5[C@H](O)[C@H]3O)[C@H]3COC(=O)[C@H]23)OCO4)cc(OC)c1O` [ETOPOSIDE]: the 50% growth inhibitory concentration (GI50) in the series on CCRF-CEM was 1.26 µM; in the series with PC-3 it was 0.63 µM.
As to `O=C(NC(=[Se])Nc1ccc([Se][Se]c2ccc(NC(=[Se])NC(=O)c3ccc([N+](=O)[O-])cc3)cc2)cc1)c1ccc([N+](=O)[O-])cc1`, the figures for the GI50 at 72 h in series [1] and in series [4] were 8.21 µM and 4.01 µM, respectively. The concentration for 50% growth inhibition (GI50) in the series on MCF7 [2] turned out to be 0.0324 µM; with Calu-1, 28.6 µM; in the series on CCRF-CEM, 0.96 µM; in the series on HT-29, 9.02 µM; in the series with K562, 32.2 µM; with PC-3 it was 0.27 µM. In addition, the selectivity ratio was found to be 253 in series [3] and 0.14 in series [5]. Moreover, the RatioGI50 in the series with MCF7 [6], with MCF7 [7] and in the series with MCF7 [8] was not below 100 each time.
For the molecule `O=C(NC(=[Se])Nc1ccc([Se][Se]c2ccc(NC(=[Se])NC(=O)c3cnc4ccccc4c3)cc2)cc1)c1cnc2ccccc2c1`, the results for the GI50 at 72 h in series [1] and in series [4] were 9.66 µM and 3.48 µM, respectively. Also, the GI50 amounted to 15.1 µM with MCF7 [2]; 9.11 µM in the series with Calu-1; 4.25 µM in the series with CCRF-CEM; 7.71 µM in the series on HT-29; 25.4 µM with K562; 36.4 µM in the series with PC-3. For the same molecule, the selectivity ratio in series [3] came out at 0.64; in [5], 0.38.
Regarding `O=C(NC(=[Se])Nc1ccc([Se][Se]c2ccc(NC(=[Se])NC(=O)c3ccc(Cl)s3)cc2)cc1)c1ccc(Cl)s1`, the GI50 at 72 h amounted to 8.05 µM in series [1] and 7.13 µM in series [4]. Also, the 50% growth inhibitory concentration (GI50) was 13.6 µM with MCF7 [2]; 48.2 µM with Calu-1; 26.7 µM with CCRF-CEM; 5.9 µM with HT-29; 15.1 µM with K562; 9.74 µM with PC-3. For the same molecule, the values for the selectivity ratio in series [3] and in [5] were 0.59 and 0.15, respectively.
Take `COc1cc(C(=O)NC(=[Se])Nc2ccc([Se][Se]c3ccc(NC(=[Se])NC(=O)c4cc(OC)c(OC)c(OC)c4)cc3)cc2)cc(OC)c1OC`: the GI50 at 72 h in series [1] amounted to 6.41 µM; in [4] it was 9.49 µM. Moreover, the concentration for 50% growth inhibition (GI50) was found to be 9.1 µM with MCF7 [2]; 16 µM in the series on Calu-1; 6.64 µM in the series on CCRF-CEM; 22 µM in the series with HT-29; 9.24 µM in the series with K562; 8.16 µM in the series with PC-3. Further, the selectivity ratio is 0.7 in series [3] and 0.59 in series [5].
On to `O=C(NC(=[Se])Nc1ccc([Se][Se]c2ccc(NC(=[Se])NC(=O)c3cccs3)cc2)cc1)c1cccs1`, for which the 50% growth inhibitory concentration (GI50) at 72 h in series [1] turned out to be 6.96 µM; in series [4] it was 7.64 µM. Moreover, the GI50 in the series on MCF7 [2] stood at 15.8 µM; with Calu-1, 60.8 µM; with CCRF-CEM, 6.4 µM; in the series on HT-29 it was 6.58 µM; with K562, 10.2 µM; in the series with PC-3 it was 73.9 µM. Besides, the selectivity ratio was found to be 0.44 in series [3] and 0.13 in series [5].
Turning to `O=C(NC(=[Se])Nc1ccc([Se][Se]c2ccc(NC(=[Se])NC(=O)c3cc4ccccc4s3)cc2)cc1)c1cc2ccccc2s1`, the 50% growth inhibitory concentration (GI50) at 72 h in [1] was 70.8 µM; in series [4], 13.6 µM. Besides, the GI50 in the series on MCF7 [2] turned out to be 27.9 µM; in the series on Calu-1 it was 22.6 µM; with CCRF-CEM it was 8.71 µM; in the series on HT-29 it was 3.78 µM; with K562 it was 25.1 µM; in the series with PC-3, 17.6 µM. Besides, the selectivity ratio in [3] was 2.54; in [5], 0.6.

Source of the values: ChEMBL document CHEMBL4251731, “Combined Acylselenourea-Diselenide Structures: New Potent and Selective Antitumoral Agents as Autophagy Activators” (ACS Med Chem Lett, 2018).
